One may read the solubility as the dissolved amount per volume that the medium holds. In general, pKa refers to the negative logarithm of the acid dissociation constant. High values mean a weaker acid or stronger base, low ones a stronger acid or weaker base.

This is an account of results in ChEMBL document CHEMBL1122666, “Bile acids with a cyclopropyl-containing side chain. 1. Preparation and properties of 3 alpha, 7 beta-dihydroxy-22,23-methylene-5 beta-cholan-24-oic acid” (J Med Chem, 1984).

The structures appear in SMILES notation. Converted amounts (≈) assume the structure as drawn.

Series [1] in a line: Compound was evaluated for physico-chemical property of Water solubility (bile acid) at 25 degree C. Format: ADME. In outline:
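For solubility, solutions were held for 1 month, filtered through 0.22 µm, and methanol was added to prevent crystallization. Dissolved bile acid was quantified enzymatically with 3α-hydroxysteroid dehydrogenase.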

Series [2] in a line: Compound was evaluated for physico-chemical property of Critical micellar concentration (CMC). It counts as ADME. In outline:
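For the CMC, sodium salt solutions from 0.1 to 100 mmol were adjusted to pH 8.00 with NaOH and rotated for 1 day at room temperature in the dark with excess Azulene or Orange OT dye. After 0.22-µm filtration, absorbance was read at 580 or 490 nm and plotted against bile salt concentration. Values are mean ± SD of five determinations.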

Series [3] can be described thus: Compound was evaluated for physico-chemical property of Constant, pKa. It counts as physicochemical.
For series [4], the species on record is Rattus norvegicus. As to the kind of experiment: Compound was evaluated for Bile flow. It counts as functional. In outline:
(§1)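 Male Sprague–Dawley rats (300-330 g) were anesthetized with ethyl carbamate and the bile was collected. Bile acids were given i.v. as sodium salts via the femoral vein at 50 mg per animal, five rats per group, and bile was sampled at 15-min intervals. Flow volume and bile acid, cholesterol and phospholipid concentrations were measured by enzymatic assays. Controls were five rats; values are mean ± SD.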

Series [5] is filed under the species Rattus norvegicus. As to the kind of experiment: Compound was evaluated for Percent hepatic uptake. Format: functional. In outline: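 Single-pass isolated perfused rat liver; perfusate Krebs-Ringer bicarbonate pH 7.4 with glucose and 3% w/v fatty-acid-free bovine serum albumin, Evans blue (1 mg/g liver) as flow/recovery marker. 200 μL of 10-µmol/L bile acid injected; outflow collected at 10-s intervals, bile acid measured enzymatically (3α-hydroxysteroid dehydrogenase), Evans blue at 610 nm. Outflow corrected for Evans blue; uptake = 100% − outflow.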

Series [6] is filed under the species Rattus norvegicus. As to the kind of experiment: Compound was evaluated for Bile acid secretion. Format: functional. Summed up:
as §1

Series [7] is filed under the species Rattus norvegicus. As to the kind of experiment: Compound was evaluated for Phospholipid secretion. It counts as functional. Summed up: as §1
Series [8] is filed under the species Rattus norvegicus. As to the kind of experiment: Compound was evaluated for Cholesterol secretion. It counts as functional. In outline:
as §1

In series [9] the target is Serum albumin (Homo sapiens) (UniProt P02768). As to the kind of experiment: Compound was evaluated for Albumin affinity constant.

With `C[C@H](CCC(=O)O)[C@H]1CC[C@H]2[C@@H]3[C@@H](O)C[C@@H]4C[C@H](O)CC[C@]4(C)[C@H]3CC[C@]12C` [URSODIOL], the concentration in solution in series [1] (solubility) came to 9 µM (≈ 3.53 µg/mL). In series [2], this compound yielded a CMC of 19 mM. This compound gave a pKa in series [3] of 5.08. Also, in series [4], the Bile flow turned out to be 1.08 mL/h. This compound displayed an Intake in series [5] of 50%. Further, the Secretion in series [6] was found to be 98 µM/h/kg; in series [7] it was 6.47 µM/h/kg; in series [8], 2.12 µM/h/kg.
The compound `CC(C1CC1C(=O)O)C1CC[C@H]2[C@@H]3[C@@H](O)CC4C[C@H](O)CCC4(C)[C@H]3CCC12C` (some centres not stated) came in with a solubility in [1] of 11.8 µM (≈ 4.77 µg/mL). Also, the CMC in series [2] is 15.5 mM. This compound displayed a pKa in series [3] of 5.01. Further, the Bile flow in [4] turned out to be 1.68 mL/h. The compound also came in with an Intake in series [5] of 46%. The Secretion was found to be 97 µM/h/kg in series [6], 9.5 µM/h/kg in [7] and 2.7 µM/h/kg in [8]. For the same compound, in [9], the Affinity constant is 68000 l M-1.
